Reference: ChEMBL document CHEMBL4619773, “Chemoreactive-Inspired Discovery of Influenza A Virus Dual Inhibitor to Block Hemagglutinin-Mediated Adsorption and Membrane Fusion” (J Med Chem, 2020)
The source made the active and inactive calls. No cut-off for these calls is given here.

Assays:
[1] = test system: Influenza A virus (A/Puerto Rico/8/1934(H1N1)); assay: Inhibition of Hemagglutinin T359A mutant in Influenza A virus (A/Puerto Rico/8/1934(H1N1))/H1N1 pseudovirus infected in 293FT cells assessed as reduction in virus infection at 50 ug/ml pre-treated with virus before infection and measured after 48 hrs by inverted fluorescence microscopy; format: cell-based
In short: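 PR8 pseudoviruses (IAV-GFP) carrying wild-type HA or a mutant HA (T30N/E233D/T359A or T359A) were made in 293FT cells by co-transfecting HA, NA, HIV backbone and GFP reporter plasmids, and supernatants were harvested at 48 h. Pseudovirus was pretreated with compound at 50 µg/ml for 1 h at 37 °C before infection. Infected GFP-positive cells were viewed by fluorescence microscopy 48 h p.i.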

[2] = test system: Influenza A virus (A/Puerto Rico/8/1934(H1N1)); assay: Inhibition of Hemagglutinin T30N/E233D/T359A mutant in Influenza A virus (A/Puerto Rico/8/1934(H1N1))/H1N1 pseudovirus infected in 293FT cells assessed as reduction in virus infection at 50 ug/ml pre-treated with virus before infection and measured after 48 hrs by inverted fluorescence microscopy; format: cell-based
In short: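 GFP-reporter lentiviral pseudoviruses bearing PR8 wild-type or mutant (T30N/E233D/T359A or T359A) HA plus NA were produced in 293FT cells. Pseudovirus was pretreated with 50 µg/ml compound for 1 h at 37 °C before infection. GFP-positive cells were counted by fluorescence microscopy at 48 h p.i.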

CC(=O)c1cc(C)c(O)c(Cc2[nH]c3ccccc3c2Cc2c(O)c(C)cc(C(C)=O)c2O)c1O
inhibition [1]: inactive
inhibition [2]: inactive
